Columns and labels:
Integrin alpha-4/beta-1 [1] = biological target: T1, Integrin alpha-4/beta-1 (Homo sapiens, UniProt P05556+P13612); test: Inhibition of Alpha4-beta1 integrin in Jurkat cells (Not active); format: cell-based
In short: (§1)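 Calcein-labelled Jurkat cells were allowed to bind human recombinant sVCAM-1 in the presence of serial dilutions of compound, giving IC50. Values are means ± standard error of the number of independent experiments.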

Integrin alpha-4/beta-1 [2] = biological target: T1, Integrin alpha-4/beta-1; test: Inhibition of Alpha4-beta1 integrin in Jurkat cells; format: cell-based; in short: as §1
Integrin alpha-4/beta-1 [3] = biological target: T1, Integrin alpha-4/beta-1; test: Inhibition of VCAM binding to Alpha4-beta1 integrin of human eosinophil cell; format: protein-complex assay
Integrin alpha-4/beta-1 [4] = biological target: T1, Integrin alpha-4/beta-1; test: Inhibition of human recombinant sVCAM-1 binding to alpha4-beta1 integrin (VLA-4) in ELISA; format: protein-complex assay

T1 sequence (P05556 whole entry): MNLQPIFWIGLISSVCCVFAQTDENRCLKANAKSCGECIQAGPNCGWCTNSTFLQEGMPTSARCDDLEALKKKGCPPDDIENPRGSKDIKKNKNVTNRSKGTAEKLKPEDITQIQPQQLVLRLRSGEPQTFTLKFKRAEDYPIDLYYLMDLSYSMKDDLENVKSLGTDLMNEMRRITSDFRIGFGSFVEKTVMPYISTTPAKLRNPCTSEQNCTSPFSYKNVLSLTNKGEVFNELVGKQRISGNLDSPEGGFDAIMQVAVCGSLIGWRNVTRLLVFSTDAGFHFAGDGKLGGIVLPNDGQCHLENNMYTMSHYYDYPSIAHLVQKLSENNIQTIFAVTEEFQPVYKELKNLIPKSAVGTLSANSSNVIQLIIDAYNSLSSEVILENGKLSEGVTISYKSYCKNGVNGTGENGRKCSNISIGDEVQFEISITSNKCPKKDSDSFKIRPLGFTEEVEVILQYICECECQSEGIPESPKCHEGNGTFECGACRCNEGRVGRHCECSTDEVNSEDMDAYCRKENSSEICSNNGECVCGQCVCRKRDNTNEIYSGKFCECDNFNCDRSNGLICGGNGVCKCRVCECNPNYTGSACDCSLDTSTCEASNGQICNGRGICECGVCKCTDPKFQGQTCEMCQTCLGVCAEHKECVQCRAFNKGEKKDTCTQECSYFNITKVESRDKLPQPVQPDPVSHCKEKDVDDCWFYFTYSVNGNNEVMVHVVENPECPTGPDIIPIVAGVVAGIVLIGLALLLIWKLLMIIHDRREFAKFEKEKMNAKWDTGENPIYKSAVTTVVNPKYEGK
T1 sequence (P13612 whole entry): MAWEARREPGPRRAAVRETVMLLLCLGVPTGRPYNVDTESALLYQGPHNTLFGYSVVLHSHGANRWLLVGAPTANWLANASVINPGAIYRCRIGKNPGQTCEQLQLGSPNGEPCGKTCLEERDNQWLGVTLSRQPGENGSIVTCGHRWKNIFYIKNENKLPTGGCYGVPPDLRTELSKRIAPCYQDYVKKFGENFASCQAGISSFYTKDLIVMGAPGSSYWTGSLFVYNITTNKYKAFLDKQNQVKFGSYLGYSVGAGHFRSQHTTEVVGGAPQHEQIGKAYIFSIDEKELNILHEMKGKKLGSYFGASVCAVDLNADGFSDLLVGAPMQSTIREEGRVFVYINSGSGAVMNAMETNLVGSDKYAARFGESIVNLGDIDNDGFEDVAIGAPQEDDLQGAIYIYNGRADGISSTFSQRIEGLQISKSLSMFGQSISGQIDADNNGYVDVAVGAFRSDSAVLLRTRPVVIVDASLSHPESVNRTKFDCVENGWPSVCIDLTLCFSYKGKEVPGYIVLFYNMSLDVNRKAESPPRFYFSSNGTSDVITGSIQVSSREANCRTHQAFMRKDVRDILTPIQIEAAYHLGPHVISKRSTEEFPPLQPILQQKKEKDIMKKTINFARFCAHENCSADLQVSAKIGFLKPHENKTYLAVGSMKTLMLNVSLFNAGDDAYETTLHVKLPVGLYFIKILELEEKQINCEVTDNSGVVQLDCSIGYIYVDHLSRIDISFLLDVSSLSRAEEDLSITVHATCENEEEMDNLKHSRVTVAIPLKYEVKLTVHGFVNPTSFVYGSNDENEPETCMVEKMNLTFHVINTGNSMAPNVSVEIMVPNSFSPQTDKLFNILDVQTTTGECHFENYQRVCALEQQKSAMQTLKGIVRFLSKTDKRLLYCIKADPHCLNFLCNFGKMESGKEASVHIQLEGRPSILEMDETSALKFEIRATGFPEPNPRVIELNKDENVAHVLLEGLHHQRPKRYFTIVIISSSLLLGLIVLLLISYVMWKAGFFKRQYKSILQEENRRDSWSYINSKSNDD

| IC50 (Integrin alpha-4/beta-1 [1]) | IC50 (Integrin alpha-4/beta-1 [2]) [µM] | IC50 (Integrin alpha-4/beta-1 [3]) [µM] | IC50 (Integrin alpha-4/beta-1 [4]) | SMILES |
| --- | --- | --- | --- | --- |
| Not Active | – | – | – | Cc1ccccc1NC(=O)Nc1ccc(CC(=O)N[C@@H](CC(C)C)c2cc(-c3cccc(C(=O)O)c3)on2)cc1 |
| – | 0.00069 | 0.001 | – | COc1cc(CC(=O)N[C@@H](CC(C)C)c2cc(CCC(=O)O)on2)ccc1NC(=O)Nc1ccccc1C |
| – | 2.04 | – | – | Cc1ccccc1NC(=O)Nc1ccc(CC(=O)N[C@@H](CC(C)C)c2nc(CCC(=O)O)cs2)cc1 |
| Not Active | – | – | – | Cc1ccccc1NC(=O)Nc1ccc(CC(=O)N[C@@H](CC(C)C)c2cc(-c3ccccc3C(=O)O)on2)cc1 |

Further lines, the compound ahead of its results:

| SMILES | IC50 (Integrin alpha-4/beta-1 [1]) | IC50 (Integrin alpha-4/beta-1 [2]) [µM] | IC50 (Integrin alpha-4/beta-1 [3]) [µM] | IC50 (Integrin alpha-4/beta-1 [4]) |
| --- | --- | --- | --- | --- |
| Cc1ccccc1NC(=O)Nc1ccc(CC(=O)N[C@@H](CC(C)C)C2=NOC(CCC(=O)O)C2)cc1 (stereo partly drawn) | – | 0.088 | 0.495 | – |
| Cc1ccccc1NC(=O)Nc1ccc(CC(=O)N[C@@H](CC(C)C)c2cc(CCC(=O)O)on2)cc1 | – | 0.027 | 0.143 | – |
| Cc1ccccc1NC(=O)Nc1ccc(CC(=O)N[C@@H](CC(C)C)c2ncc(CCC(=O)O)s2)cc1 | – | 0.016 | 0.18 | – |
| Cc1ccccc1NC(=O)Nc1ccc(CC(=O)N[C@@H](CC(C)C)c2ncc(CC(=O)O)s2)cc1 | – | 2.4 | – | – |
| Cc1ccccc1NC(=O)Nc1ccc(CC(=O)N[C@@H](CC(C)C)c2ncc(CCC(=O)O)o2)cc1 | – | 0.045 | 0.171 | – |
| Cc1ccccc1NC(=O)Nc1ccc(CC(=O)N[C@@H](CC(C)C)c2ncc(CCC(N)=O)s2)cc1 | – | – | – | Not Active |
| Cc1ccccc1NC(=O)Nc1ccc(CC(=O)N[C@@H](CC(C)C)C2=NOC(CCC(=O)O)(CCC(=O)O)C2)cc1 | – | 0.067 | 0.347 | – |
| Cc1ccccc1NC(=O)Nc1ccc(CC(=O)N[C@@H](CC(C)C)c2cc(CCCC(=O)O)on2)cc1 | – | 1.8 | – | – |
